Bioassay records as filed in PubChem.
RGS4 inh: RGS4 inhibitors, primary screen, cell-based, HEK293 M3R inducible RGS4, calcium flux | Regulator of G-protein signaling 4 (Homo sapiens), P49798 | Fluo-4 calcium flux; active compounds read high; triggered by carbachol at its EC20 | B-score at 10 µM | 310,000 compounds, 0.45% hits;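 active = B-score, a plate-corrected calcium signal, over three deviations above library mean, with baseline fluorescence within five deviations of library mean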;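 also: RGS4 expression induced by doxycycline in cells with stable M3 receptor; B-score is computed from the integrated fluorescence ratio over baseline after carbachol; higher B-score means a larger calcium signal and so more RGS4 inhibition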
Target sequence (P49798 whole entry, looked up): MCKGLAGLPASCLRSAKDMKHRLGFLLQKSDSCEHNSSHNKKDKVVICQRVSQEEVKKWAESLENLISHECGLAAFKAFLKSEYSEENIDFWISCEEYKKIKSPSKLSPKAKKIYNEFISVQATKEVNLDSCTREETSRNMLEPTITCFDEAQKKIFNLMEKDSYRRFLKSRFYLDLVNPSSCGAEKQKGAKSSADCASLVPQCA
MrgX1 agonist: agonists of human MrgX1 receptor, primary screen, HEK293 cells, Fluo-4 calcium flux; AID 588627, 2011; 310,000 compounds, 0.44% hits; Mas-related G-protein coupled receptor member X1 (Homo sapiens), Q96LB2; Fluo-4 calcium fluorescence, agonist mode; active compounds read high; B-score at 10 µM;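 active = calcium response B-score plate-corrected fluorescence ratio at least 3 library SD, with starting fluorescence B-score inside 5 SD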
Target sequence (Q96LB2 whole entry, looked up): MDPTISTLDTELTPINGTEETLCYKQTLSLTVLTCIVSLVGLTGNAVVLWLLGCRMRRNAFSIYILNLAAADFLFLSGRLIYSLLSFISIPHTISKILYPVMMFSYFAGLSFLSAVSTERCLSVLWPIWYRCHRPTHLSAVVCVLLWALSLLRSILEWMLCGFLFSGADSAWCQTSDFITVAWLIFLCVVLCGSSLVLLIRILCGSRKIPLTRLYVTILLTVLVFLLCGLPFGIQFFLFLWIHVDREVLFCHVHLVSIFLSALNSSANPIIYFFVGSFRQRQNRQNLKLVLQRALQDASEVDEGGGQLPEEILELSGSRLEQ
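Assay system: MrgX1-expressing HEK293 cells / Amount: fifteen thousand cells per well / Doses: test compound in the initial addition of three / Timing: cells plated overnight, dye loaded 0.5 h 37 °C, 0.5 h room temperature / Technique: kinetic calcium dye fluorescence, Fluo-4 NW / Control set: positive and negative controls per plate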
MrgX1 PAM: positive allosteric modulators of MrgX1, primary screen, HEK293 cells, Fluo-4 calcium flux | FDSS; active compounds read high | B-score at 10 µM | 310,000 compounds, 0.63% hits | AID 588675, 2011;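 active = plate-corrected calcium response at least 3 library SD above typical, normal starting fluorescence, not activating the receptor alone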;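 also: compound read alongside a low EC10 to EC30 dose of BAM8-22 agonist; peak minus trough fluorescence over baseline measured at the second addition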
RGS4 pot: RGS4 potentiators or activators, primary screen, cell-based, HEK293 M3R inducible RGS4, calcium flux | carbachol calcium flux Fluo4; active compounds read low | B-score at 10 µM | 310,000 compounds, 0.92% hits | AID 463111, 2010;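 active = B-score of the integrated calcium signal more than 4 SD below the library mean, with starting fluorescence not abnormally high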;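 also: negative B-score means reduced calcium response which marks RGS4 activation or potentiation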
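Reagent: ECmax carbachol challenge; Test system: M3R-expressing HEK293 line, RGS4 induced by doxycycline; Schedule: overnight RGS4 induction, 30 min dye load 37 °C, 20 min compound RT; Detection: calcium dye Fluo4 fluorescence; Read-out: Agonist-evoked peak-minus-minimum fluorescence over baseline, integrated ratio, B score.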
MrgX1 antag: antagonists of human MrgX1 receptor, primary screen, HEK293 cells, Fluo-4 calcium flux. Mas-related G-protein coupled receptor member X1 (Homo sapiens), Q96LB2. BAM8-22 antagonism; active compounds read low. B-score at 10 µM. 310,000 compounds, 1.3% hits. AID 588676, 2011;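 active = calcium-response B-score plate-corrected more than 3 library SD below zero, starting fluorescence within 5 deviations, no agonist response on first addition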;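 also: peak minus trough fluorescence over baseline after final BAM8-22 challenge near maximal dose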
RGS4 block valid: enhanced carbachol calcium response, M3R/RGS4 cells, RGS4 inhibitor project, cell-based, validation screen, HEK293 M3R/RGS4, calcium flux; shares compounds with RGS4 inh; carbachol calcium Fluo-4 fluorescence; carbachol added at its EC20; 0 = buffer wells, 100 = carbachol control; calcium response, % at 10 µM; 1,700 compounds, 65% hits; AID 492999, 2010;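 active = duplicate-averaged calcium response above the buffer-only control mean plus 5 SD of those controls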;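 also: integrated fluorescence ratio F max minus min over baseline F0; higher response in RGS4-induced cells means RGS4 inhibition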
M3R Ca ctr: carbachol calcium response in non-induced M3R cells, confirmation, counter-screen for RGS4 inhibitor project, cell-based, HEK293 M3R; carbachol calcium Fluo-4; submaximal (EC20) carbachol stimulus; buffer wells 0%, carbachol control wells 100%; shares compounds with RGS4 inh; activity (percent), % at 10 µM; 1,900 compounds, 20% hits; AID 493000, 2010; call rule not given here;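 also: RGS4 induction absent so cells express M3R without RGS4; higher means more calcium signal and flags a non-specific hit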
M3R basal Ca ctr: signal in non-induced cells without carbachol, RGS4 inhibitor counter-screen | shares compounds with RGS4 inh | HEK293 M3R/RGS4 non-induced, Fluo-4 calcium, no carbachol; normalised: buffer wells 0%, carbachol wells 100% | calcium response (agonist-mode artifact), % at 10 µM | 1,900 compounds, 22% hits;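 active = duplicate-averaged calcium rise in uninduced cells above buffer wells' mean plus 5 SD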
Active calls of the source: *; i = inactive; / = no result given. An excerpt weighted towards active compounds, which were near 3.5% of everything screened.

SMILES | RGS4 inh | MrgX1 agonist | MrgX1 PAM | RGS4 pot | MrgX1 antag | RGS4 block valid | M3R Ca ctr | M3R basal Ca ctr
COc1cccc(C(=O)C2CN(C)CC2c2ccc(Cl)cc2)c1 (stereo not drawn) | i | i | i | i | i | / | / | /
Cc1cc(C)cc(N2C(=O)NC(=O)/C(=C/c3cccn3-c3ccc(Cl)cc3)C2=O)c1 | i | i | i | i | i | i | i | i
CC/C(=N\N1CCCCC1)c1c(O)[nH]c(=O)[nH]c1=O | 4.7* | i | i | i | i | 8.5%* | i | i
CCCc1nc2ccccc2c(=O)n1-c1ccc(OC)cc1 | i | i | i | i | i | / | / | /
Nc1c(C(=O)NCc2ccco2)c2nc3ccccc3nc2n1CCN1CCCCC1 | i | i | i | i | i | i | i | 12%*
COc1cccc(CNC(=O)CCC(=O)N2C[C@H]3C[C@H](C2)c2cccc(=O)n2C3)c1OC | i | i | i | i | i | / | / | /
O=C1NC(=O)N(c2ccc3c(c2)OCO3)C(=O)/C1=C/c1cccs1 | 13* | i | i | i | i | 18%* | 34%* | i
Cc1ccc(N2C(=O)NC(=O)/C(=C\C=C\c3ccco3)C2=O)cc1 | i | i | i | i | i | / | i | 12%*
CCNC(=O)[C@H]1O[C@@H](n2cnc3c(N)ncnc32)[C@H](O)[C@@H]1O | 9.8* | i | i | i | i | 34%* | i | i
CN1C(=O)C(=Cc2ccc(Sc3ccccc3)o2)C(=O)N(C)C1=S | i | i | i | i | i | i | i | 8.5%*
O=c1[nH]c(=S)n(C2CC2)c(O)c1C=Nc1ccc2c(c1)OCO2 | i | i | i | i | i | / | / | /
COc1ccc(-n2c(O)c(C=NCc3ccc4c(c3)OCO4)c(=O)[nH]c2=O)cc1 | i | i | i | i | i | / | / | /
COC(=O)C1=C(c2cccc(OC)c2OC)C[C@@H]2CC[C@H]1N2C(=O)NCC1CC1 | i | i | i | i | i | / | / | /
CC(C)(O)[C@@H]1[C@H]2OC(=O)[C@@H]1[C@]1(O)C[C@H]3O[C@]34C(=O)O[C@H]2[C@]14C (tested in a mixture with another compound) | i | i | i | i | i | / | / | /
CN1C(=O)C(=Cc2ccc(N3CCOCC3)o2)C(=O)N(C)C1=S | i | i | i | i | i | / | / | /
CCC1(C(=O)c2ccccc2)C2c3ccccc3OC(=O)C21C(C)=O (stereo not drawn) | i | i | i | i | i | / | / | /
CCCc1[nH]nc2c1C1(C(=O)N(Cc3ccccc3)c3ccccc31)C(C(=O)OC)=C(N)O2 (stereo not drawn) | 5.9* | i | i | i | i | 19%* | 30%* | i
O=C1/C(=C\c2ccc(Cl)c(Cl)c2)N2CCC1CC2 | 21* | i | i | i | i | 16%* | i | i
CC1CN(c2ccc([N+](=O)[O-])c3cccnc23)CC(C)N1 (stereo not drawn) | 5.8* | i | i | i | i | i | i | i
CCCCCn1c(=O)c(C(=O)Nc2ccccc2)c(O)c2ccccc21 | i | i | i | i | i | / | / | /
Cc1nn(Cc2ccccc2)c(C)c1C=C1C(=O)NC(=S)NC1=O | 14* | i | i | i | i | 70%* | i | 8.0%*
C=C1C(=O)O[C@@H]2C[C@@H](C)[C@@H]3C=CC(=O)[C@@]3(C)[C@@H](OC(=O)CC(=O)O[C@H]3[C@@H]4C(=C)C(=O)O[C@@H]4C[C@@H](C)[C@@H]4C=CC(=O)[C@]43C)[C@H]12 | i | i | i | i | -5.3* | / | i | 11%*
NC(=O)c1cn(C2OC(CO)C(O)C2O)c2ncnc(N)c12 (stereo not drawn) | i | i | i | i | i | / | / | /
O=c1oc2ccccc2c(O)c1C(c1ccc([N+](=O)[O-])cc1)c1c(O)c2ccccc2oc1=O | 4.9* | / | / | i | / | 30%* | i | i
O=C1OC(c2ccc(Br)cc2)=N/C1=C\N1CC2CC(C1)c1cccc(=O)n1C2 (stereo not drawn) | i | i | i | i | i | / | / | /
SMILES | RGS4 inh | MrgX1 agonist | MrgX1 PAM | RGS4 pot | MrgX1 antag | RGS4 block valid | M3R Ca ctr | M3R basal Ca ctr
O=C1NC(=O)N(Cc2ccco2)C(=O)/C1=C/C=C/c1ccco1 | 5.4* | 36* | i | i | i | i | i | i
C[C@H]1CC[C@@H]2N(C1)C[C@H]1[C@@H]3C[C@H]4[C@@H](CC(=O)[C@H]5C[C@@H](O)CC[C@@]54C)[C@@H]3CC[C@H]1[C@]2(C)O | i | i | i | i | i | / | / | /
Cc1ccc(S(=O)(=O)N(C)C)cc1NC(=O)C(C)[N+]12CCN(CC1)CC2 (stereo not drawn) | i | i | i | i | i | / | / | /
O=C1NC(=O)C(=Cc2ccc(Sc3ccccc3)o2)C(=O)N1 | 9.9* | i | i | i | i | 5.0%* | i | 29%*
CCOP(=O)(OCC)c1ccc(OP(=O)(c2cccc([N+](=O)[O-])c2)c2cccc([N+](=O)[O-])c2)cc1 | i | i | i | i | i | / | / | /
CCOC(=O)CCCCCNC(=O)c1c(O)[nH]c(=O)[nH]c1=O | i | i | i | i | i | / | / | /
Cc1cc(C)c(C(=O)CN2CCOCC2)c(C)c1 | / | i | i | / | i | / | / | /
O=c1[nH]c(=O)n(Cc2ccco2)c(O)c1/C=N/N1CCCCC1 | i | i | i | i | i | / | / | /
COc1nc(NC(C)C)nc(NC(C)C)n1 | i | i | i | i | i | / | / | /
Cc1c(C=C2C(=O)N(C)C(=S)N(C)C2=O)c2ccccc2n1CC(=O)NCC1CCCO1 (stereo not drawn) | 5.1* | i | i | i | i | 54%* | i | 24%*
Cc1ccc2c(c1)=NC(=O)/C(=C/c1c(O)[nH]c(=O)[nH]c1=O)C=2 | i | i | i | i | i | / | i | i
O=C1/C(=C\c2ccc(Cl)cc2Cl)N2CCC1CC2 | 7.7* | i | i | i | i | 6.5%* | i | i
